The values that follow come from article PMC11550832 (Nature Communications, 2024).

One data set deals with mice bearing 4T1 tumour. Kind of data set: Bio-distribution, ex vivo fluorescence imaging. The data set is classed as in vivo, mouse. The note with it: single i.v. 13 mg/kg, 4T1 tumour mice, post-injection. The method, boiled down: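 Female Balb/c mice (6–8 weeks) carrying subcutaneous 4T1 tumours (1 × 10⁶ cells, right flank) got a single tail-vein dose of 13 mg/kg nanoparticle. n = 3 per group per time point. Tumour, heart, liver, spleen, lung, kidney, intestine and muscle were harvested at 2, 4, 6, 8, 10, 24, 48, 72 and 168 h post-injection and imaged ex vivo by fluorescence.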

In data set [1] the test system is 4T1 cells co-cultured with activated CD8+ T cells. Kind of data set: Killing effect of activated CD8+ T cells on treated 4T1 cells. The data set is classed as cell-based, mouse. Particulars: co-culture of 4T1 and activated CD8+ T cells. Summed up: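 Splenic mouse CD8⁺ T cells were expanded with IL-2 and activated with anti-CD3/CD28 beads. 4T1 cells were pretreated 4 h with test compound or anti-PD-L1 antibody (68 nM), washed, then co-cultured with T cells (1:10) for 24 h. T cells alone on 4T1 served as control. Read-outs: CCK-8 viability (6 × 10³ cells/well) or calcein-AM staining, 20 min (2 × 10⁴ cells/well).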

Another data set addresses PD-L1 on SKBR-3 cells (Homo sapiens, UniProt Q9NZQ7). Kind of data set: Surface PD-L1 level after treatment. The data set is classed as cell-based. Particulars: SKBR-3, nanoparticles 50 μM or antibody 68 nM, 4 h, flow cytometry. Summed up:
(§1)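 Cells were washed and moved to medium without FBS or penicillin/streptomycin. They were treated 4 h at 37 °C, 5% CO₂ with nanoparticles (50 μM) or anti-PD-L1 antibody (68 nM). Surface PD-L1 was stained 15 min at 4 °C with BV421 antibody (1:200), anti-human for SKBR-3 and anti-mouse for 4T1. Cells were PBS-washed three times and analysed by flow cytometry.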

The test system of a further data set is HFF cells. Kind of data set: Cytotoxicity, CCK-8. The data set is classed as cell-based, human. Particulars: CCK-8, 24 h, 1, 10, 50, 100 and 200 μM, n = 5. Summed up: (§2)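 Cells at 8 × 10³ per well were exposed to 1, 10, 50, 100 and 200 μM nanoparticles in DMEM, RPMI-1640 or McCoy's 5A complete medium for 24 h. CCK-8 was added for a further 2 h and OD450 read. Viability (%) = [(treated − blank)/(control − blank)] × 100.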

The test system of data set [2] is mice bearing 4T1 breast cancer. Kind of data set: In vivo inflammatory effect, serum TNF, IL-6, IL-1β ELISA. Further details: species or system mouse. The note with it: 21 days after a single dose, 4T1 tumour mice, n = 5. Summed up: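 Serum was taken from 4T1 tumour-bearing mice (n = 5 per group) 21 days after a single dose. Arms: PBS 200 μL i.v., nanoparticles 13 mg/kg via tail vein, anti-PD-L1 antibody 5 mg/kg. TNF, IL-6 and IL-1β were measured by ELISA.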
Background: In an ELISA, binding on a coated surface is turned into a signal by an enzyme label.

Data set [3] in a line: Critical aggregation concentration. Particulars: pyrene probe, I1 (373 nm)/I3 (384 nm), 0.01-50 μM, 37 °C for 2 h, fluorescence. The data set is classed as physicochemical. Summed up:
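Pyrene fluorescence was excited at 335 nm and emission recorded. The I1 (373 nm)/I3 (384 nm) intensity ratio was used to derive the critical aggregation concentration.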

The subject of data set [4] is 4T1 cells. Kind of data set: Intracellular distribution of internalized TPM2 and TPM3. The data set is classed as cell-based, mouse. Particulars: 50 μM, 4, 24 and 48 h, LysoTracker, CLSM.
The nature of a further data set: Zeta potential by DLS. The data set is classed as physicochemical. Particulars: 200 μM, mean n = 3.
The next data set in a line: Particle size by DLS. The data set is classed as physicochemical. Particulars: aqueous solution, 200 μM.
For the next data set, the target named is PD-L1 on 4T1 cells (Mus musculus, UniProt Q9EP73). Kind of data set: Surface PD-L1 level after treatment. The data set is classed as cell-based. The note with it: 4T1, nanoparticles 50 μM or antibody 68 nM, 4 h, flow cytometry. The method, boiled down: as §1
Sequence of PD-L1 on 4T1 cells (Q9EP73 19-290): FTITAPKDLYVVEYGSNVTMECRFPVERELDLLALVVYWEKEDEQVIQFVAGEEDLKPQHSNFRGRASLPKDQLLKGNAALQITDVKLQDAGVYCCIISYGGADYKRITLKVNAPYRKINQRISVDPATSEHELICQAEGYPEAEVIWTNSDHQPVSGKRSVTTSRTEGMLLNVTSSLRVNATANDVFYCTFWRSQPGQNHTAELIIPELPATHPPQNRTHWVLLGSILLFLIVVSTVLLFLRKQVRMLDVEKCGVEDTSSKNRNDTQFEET
(Flow cytometry measures light scatter and fluorescence of single cells or particles in a stream.)

In another data set the test system is LLC cells. Kind of data set: Cytotoxicity, CCK-8. The data set is classed as cell-based, mouse. The note with it: CCK-8, 24 h, 1-200 μM, TPM1 finding at 100 μM or 200 μM. The method, boiled down: as §2
Data set [5] has as its system SKBR-3 cells. Kind of data set: Cytotoxicity, CCK-8. The data set is classed as cell-based, human. Particulars: SKBR-3, CCK-8, 24 h, 1-200 μM; TPM1 finding at 100 μM or 200 μM. Summed up:
as §2

Data set [6] addresses T1, human PD-L1 recombinant protein (Homo sapiens, UniProt Q9NZQ7). Kind of data set: CD and FTIR spectroscopy of β-sheet formation. The data set is classed as biochemical. Particulars: human PD-L1, 24 h, 50 μM, ratio 1000:1. The method, boiled down:
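Nanoparticles were incubated with or without recombinant human PD-L1. β-sheet formation was then detected by CD spectroscopy, with FTIR alongside.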

Data set [7] has as its target T1, human PD-L1 recombinant protein. Kind of data set: PD-L1-induced fibrillar transformation in aqueous solution. The data set is classed as biochemical. Particulars: 24 h incubation. The method, boiled down: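 Recombinant human PD-L1 was added to 50 μM nanoparticle solution at molar ratios of 1:100, 1:500, 1:1000, 1:2000 and 1:5000. Mixtures were incubated 0.5 h, 4 h and 24 h, then prepared for TEM to view morphology change.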

The target in data set [8] is PD-L1 on the membrane of SKBR-3 cells (Homo sapiens, UniProt Q9NZQ7). Kind of data set: Co-location of nanoparticles and PD-L1 on cell membrane. The data set is classed as cell-based. The note with it: SKBR-3, 4 h, FITC immunofluorescence. Summed up:
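PD-L1 on cells was immunostained with a FITC-labelled goat anti-mouse secondary (1:1000, 1 h, room temperature) after PBS washes. Nuclei were stained with DAPI and cells imaged by confocal microscopy. Co-localization with the nanoparticle signal was quantified computationally.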

Data set [9] deals with SKBR-3 cells. Kind of data set: Cellular distribution of peptide nanoparticles. The data set is classed as cell-based, human. Particulars: SKBR-3, 50 μM, 4 h.
The test system of data set [10] is 4T1 cells. Kind of data set: Cellular distribution of peptide nanoparticles. The data set is classed as cell-based, mouse. Particulars: 4T1, 50 μM, 4 h.
Data set [11] relates to 4T1 cells. Kind of data set: Cytotoxicity, CCK-8. The data set is classed as cell-based, mouse. Particulars: 4T1, CCK-8, 24 h, 1-200 μM; TPM1 finding at 100 μM or 200 μM. The method, boiled down:
as §2

Data set [12] can be described thus: TEM morphology of nanoparticles. The data set is classed as physicochemical. Particulars: 50 μM, uranyl acetate stain. The method, boiled down:
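A 50 μM nanoparticle solution was dried on holey-carbon copper grids and stained with 2% uranyl acetate for 3 min. Grids were imaged by TEM at 120 kV.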

In another data set the test system is PD-L1 in 4T1 cells. Kind of data set: Upregulation of PD-L1 induced by IFN-γ. The data set is classed as cell-based, mouse. The note with it: 4T1, 100 ng/mL, 24 h. Summed up:
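4T1 cells received mouse IFN-γ (100 ng/mL) in complete medium for 24 h. Western blot: cells PBS-washed three times, lysed on ice in RIPA buffer with 1% protease inhibitor, spun 13523 × g, 3 min, 4 °C; band density quantified. Flow cytometry: PBS-washed cells stained with BV421-labelled mouse anti-PD-L1 (1:200), 15 min, 4 °C, washed thrice.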

The test system of a further data set is PD-L1 in SKBR-3 cells. Kind of data set: Upregulation of PD-L1 induced by IFN-γ. The data set is classed as cell-based, human. Particulars: SKBR-3, 100 ng/mL, 24 h. Summed up:
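Recombinant human IFN-γ (100 ng/mL) added to complete medium of SKBR-3 cells for 24 h. Western blot: cells PBS-washed three times, lysed on ice in RIPA buffer with 1% protease inhibitor, spun 13523 × g, 3 min, 4 °C; band density quantified. Flow cytometry: PBS-washed cells stained with BV421-labelled human anti-PD-L1 (1:200), 15 min, 4 °C, washed thrice.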

T1 sequence (Q9NZQ7 19-239 limits assumed): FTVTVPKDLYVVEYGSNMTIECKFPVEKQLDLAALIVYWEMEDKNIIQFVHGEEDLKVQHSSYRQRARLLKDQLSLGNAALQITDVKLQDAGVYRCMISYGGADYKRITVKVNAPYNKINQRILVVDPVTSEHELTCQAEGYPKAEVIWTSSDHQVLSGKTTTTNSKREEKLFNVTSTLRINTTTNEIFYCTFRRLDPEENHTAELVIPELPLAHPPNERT
Sequence of PD-L1 on SKBR-3 cells (Q9NZQ7 19-290): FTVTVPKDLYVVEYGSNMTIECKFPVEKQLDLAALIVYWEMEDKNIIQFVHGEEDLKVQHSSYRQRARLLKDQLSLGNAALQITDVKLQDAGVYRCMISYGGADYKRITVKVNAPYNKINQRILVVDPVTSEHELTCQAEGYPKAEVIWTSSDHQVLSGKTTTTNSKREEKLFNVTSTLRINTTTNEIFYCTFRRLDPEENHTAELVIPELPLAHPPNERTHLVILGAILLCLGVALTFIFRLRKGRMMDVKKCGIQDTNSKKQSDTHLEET
Sequence of PD-L1 on the membrane of SKBR-3 cells (Q9NZQ7 19-290): as above

In the case of “Ac-K(Ce6)-GGAAK-SGQYASYHCWCWRDPGRSGGSK [TPM2]”, the “time of peak fluorescence intensity in the tumour” value in the data set with mice bearing 4T1 tumour (ex vivo imaging) was found to be 24 h. Moreover, the “fluorescent signals in the tumour remained until” value with mice bearing 4T1 tumour came out at 48 h. Moreover, in data set [1], the “effect on T cell activity” value is given as “no effect”. For the same molecule, the “change in PD-L1 expression levels before and after incubation” value at PD-L1 on SKBR-3 cells and at PD-L1 on 4T1 cells was “no significant changes” each time. Moreover, the cytotoxicity entry in the data set with HFF cells is recorded as “no apparent cytotoxicity”; in the data set with LLC cells, “No cytotoxicity”; in the data set with SKBR-3 cells [5], “No cytotoxicity”; in the data set with 4T1 cells [11], “No cytotoxicity”. In addition, in [2], the “serum TNF, IL-6 and IL-1β versus PBS and other groups” value was “no significant difference”. In addition, the “critical aggregation concentration (CAC)” value in [3] is 9.8 µM. In addition, the “fate of internalized nanoparticles” value with 4T1 cells [4] was “predominately degraded in lysosomes”. In addition, the “zeta potential of initial nanoparticles” value in the data set “Zeta potential by DLS” is on record as “+19.6 mV”. Also, the “diameter of nanoparticles (DLS)” value in the data set “Particle size by DLS” is reported as ~ 19 nm. The “CD signals after incubation with PD-L1 protein” value in data set [6] is “No such change”. For the same molecule, the “morphology after incubation with PD-L1 proteins (TEM)” value in data set [7] is recorded as “no noticeable change in morphology”. In [8], the “co-localization with PD-L1 on cell membrane” value was “No apparent co-localization”. In addition, the “location of Ce6 red fluorescence signals (CLSM)” value in the data set with SKBR-3 cells [9] and with 4T1 cells [10] was “inside cells rather than on the cell membranes” in each case. For the same molecule, in data set [12], the “morphology of nanoparticles (TEM)” value is reported as “spherical structure”.

B1: IFN-γ: human or mouse IFN-γ (PeproTech), 100 ng/mL, used to upregulate PD-L1 expression (protein, UniProt P01579 24-161, looked up)
Interferon gamma: QDPYVKEAENLKKYFNAGHSDVADNGTLFLGILKNWKEESDRKIMQSQIVSFYFKLFKNFKDDQSIQKSVETIKEDMNVKFFNSNKKKRDDFEKLTNYSVTDLNVQRKAIHELIQVMAELSPAAKTGKRKRSQMLFRG
As for B1, the “PD-L1 expression after IFN-γ treatment” value in the data set on PD-L1 in 4T1 cells and in the data set on PD-L1 in SKBR-3 cells was “increased PD-L1 expression” in each case.
